Data from ChEMBL document CHEMBL5058577, “EUbOPEN Chemogenomics Library 2 (Multiplex)” (2022).

Tested on: Fibroblast
Test: Multiplex assay against human fibroblast
Assay type: toxicity, cell-based
Summary of the method: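 Cells stained live at seeding with Hoechst33342, BioTracker Green Microtubule Cytoskeleton Dye, MitoTracker Red and Annexin V Alexa Fluor 680 were imaged on a CQ1 microscope at 37°C and 5% CO2 after compound addition. Their classification by CellPathfinder machine-learning gating ran from Hoechst high-intensity objects versus normal cells, to healthy, pyknosed or fragmented nuclei among normal cells, to mitotic or apoptotic among pyknosed cells. Tubulin, mitochondrial-mass and membrane-permeability phenotypes are per cents of healthy-nucleus cells.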

[1] = 12 h, 1 µM, compound concentration 1 uM, replicate 1
[2] = 12 h, 1 µM, compound concentration 1 uM, replicate 2
[3] = 12 h, 10 µM, compound concentration 10 uM, replicate 1
[4] = 12 h, 10 µM, compound concentration 10 uM, replicate 2
[5] = 24 h, 1 µM, compound concentration 1 uM, replicate 1
[6] = 24 h, 1 µM, compound concentration 1 uM, replicate 2
[7] = 24 h, 10 µM, compound concentration 10 uM, replicate 1
[8] = 24 h, 10 µM, compound concentration 10 uM, replicate 2
[9] = 48 h, 1 µM, compound concentration 1 uM, replicate 1
[10] = 48 h, 1 µM, compound concentration 1 uM, replicate 2
[11] = 48 h, 10 µM, compound concentration 10 uM, replicate 1
[12] = 48 h, 10 µM, compound concentration 10 uM, replicate 2

In the case of `CCc1cc2cc(NS(=O)(=O)c3ccc(C#N)cc3)ccc2n(CC)c1=O`, the “Population Apoptotic (%)” value [1] is reported as 42%, the “Population Fragmented Nuclei (%)” value [1] is reported as 16% and the “Population Healthy Nuclei (%)” value [1] is reported as 64%. The “Population Hoechst High Intensity Objects (%)” value [1] was 1%, the “Population Membrane Permeable-Phenotype (%)” value [1] was 1% and the “Population Mitochondria Different-Phenotype (%)” value [1] was 3%. The “Population Mitotic Cells (%)” value [1] was 57%, the “Population Normal (%)” value [1] was 98% and the “Population Pyknosed Nuclei (%)” value [1] was 18%. For the same compound, the “Population Tubulin-Different-Phenotype (%)” value [1] was 24%, the “Total Cell Count” value [1] was 157 and the “Population Fragmented Nuclei (%)” value [2] was 27%. For the same compound, the “Population Healthy Nuclei (%)” value [2] was 40%, the “Population Hoechst High Intensity Objects (%)” value [2] was 6% and the “Population Membrane Permeable-Phenotype (%)” value [2] was 9%. The “Population Mitochondria Different-Phenotype (%)” value [2] was 7%, the “Population Normal (%)” value [2] was 93% and the “Population Pyknosed Nuclei (%)” value [2] was 32%. The “Population Tubulin-Different-Phenotype (%)” value [2] was 39%, the “Total Cell Count” value [2] was 173 and the “Population Apoptotic (%)” value [3] was 42%. For the same compound, the “Population Fragmented Nuclei (%)” value [3] was 18%, the “Population Healthy Nuclei (%)” value [3] was 54% and the “Population Hoechst High Intensity Objects (%)” value [3] was 1%. The “Population Membrane Permeable-Phenotype (%)” value [3] was 1%, the “Population Mitochondria Different-Phenotype (%)” value [3] was 5% and the “Population Mitotic Cells (%)” value [3] was 57%. For the same compound, the “Population Normal (%)” value [3] was 98%, the “Population Pyknosed Nuclei (%)” value [3] was 26% and the “Population Tubulin-Different-Phenotype (%)” value [3] was 65%. For the same compound, the “Total Cell Count” value [3] was 133, the “Population Apoptotic (%)” value [4] was 18% and the “Population Fragmented Nuclei (%)” value [4] was 19%. The “Population Healthy Nuclei (%)” value [4] was 43%, the “Population Hoechst High Intensity Objects (%)” value [4] was 5% and the “Population Membrane Permeable-Phenotype (%)” value [4] was 12%. The “Population Mitochondria Different-Phenotype (%)” value [4] was 6%, the “Population Mitotic Cells (%)” value [4] was 81% and the “Population Normal (%)” value [4] was 94%. The “Population Pyknosed Nuclei (%)” value [4] was 37%, the “Population Tubulin-Different-Phenotype (%)” value [4] was 74% and the “Total Cell Count” value [4] was 153. For the same compound, the “Population Apoptotic (%)” value [5] was 53%, the “Population Fragmented Nuclei (%)” value [5] was 19% and the “Population Healthy Nuclei (%)” value [5] was 63%. For the same compound, the “Population Hoechst High Intensity Objects (%)” value [5] was 5%, the “Population Membrane Permeable-Phenotype (%)” value [5] was 1% and the “Population Mitochondria Different-Phenotype (%)” value [5] was 4%. For the same compound, the “Population Mitotic Cells (%)” value [5] was 46%, the “Population Normal (%)” value [5] was 94% and the “Population Pyknosed Nuclei (%)” value [5] was 17%. The “Population Tubulin-Different-Phenotype (%)” value [5] was 26%, the “Total Cell Count” value [5] was 157 and the “Population Apoptotic (%)” value [6] was 43%. The “Population Fragmented Nuclei (%)” value [6] was 26%, the “Population Healthy Nuclei (%)” value [6] was 48% and the “Population Hoechst High Intensity Objects (%)” value [6] was 6%. The “Population Membrane Permeable-Phenotype (%)” value [6] was 9%, the “Population Mitochondria Different-Phenotype (%)” value [6] was 8% and the “Population Mitotic Cells (%)” value [6] was 56%. The “Population Normal (%)” value [6] was 93%, the “Population Pyknosed Nuclei (%)” value [6] was 25% and the “Population Tubulin-Different-Phenotype (%)” value [6] was 51%. The “Total Cell Count” value [6] was 164, the “Population Apoptotic (%)” value [7] was 50% and the “Population Fragmented Nuclei (%)” value [7] was 19%. The “Population Healthy Nuclei (%)” value [7] was 58%, the “Population Hoechst High Intensity Objects (%)” value [7] was 2% and the “Population Membrane Permeable-Phenotype (%)” value [7] was 1%. The “Population Mitochondria Different-Phenotype (%)” value [7] was 6%, the “Population Mitotic Cells (%)” value [7] was 50% and the “Population Normal (%)” value [7] was 97%. The “Population Pyknosed Nuclei (%)” value [7] was 22%, the “Population Tubulin-Different-Phenotype (%)” value [7] was 59% and the “Total Cell Count” value [7] was 130. For the same compound, the “Population Apoptotic (%)” value [8] was 32%, the “Population Fragmented Nuclei (%)” value [8] was 22% and the “Population Healthy Nuclei (%)” value [8] was 38%. For the same compound, the “Population Hoechst High Intensity Objects (%)” value [8] was 9%, the “Population Membrane Permeable-Phenotype (%)” value [8] was 6% and the “Population Mitochondria Different-Phenotype (%)” value [8] was 12%. For the same compound, the “Population Mitotic Cells (%)” value [8] was 67%, the “Population Normal (%)” value [8] was 90% and the “Population Pyknosed Nuclei (%)” value [8] was 39%. The “Population Tubulin-Different-Phenotype (%)” value [8] was 72%, the “Total Cell Count” value [8] was 145 and the “Population Apoptotic (%)” value [9] was 52%. For the same compound, the “Population Fragmented Nuclei (%)” value [9] was 24%, the “Population Healthy Nuclei (%)” value [9] was 59% and the “Population Hoechst High Intensity Objects (%)” value [9] was 3%. The “Population Membrane Permeable-Phenotype (%)” value [9] was 0%, the “Population Mitochondria Different-Phenotype (%)” value [9] was 4% and the “Population Mitotic Cells (%)” value [9] was 47%. The “Population Normal (%)” value [9] was 96%, the “Population Pyknosed Nuclei (%)” value [9] was 15% and the “Population Tubulin-Different-Phenotype (%)” value [9] was 27%. The “Total Cell Count” value [9] was 150, the “Population Apoptotic (%)” value [10] was 37% and the “Population Fragmented Nuclei (%)” value [10] was 33%. The “Population Healthy Nuclei (%)” value [10] was 50%, the “Population Hoechst High Intensity Objects (%)” value [10] was 5% and the “Population Membrane Permeable-Phenotype (%)” value [10] was 12%. For the same compound, the “Population Mitochondria Different-Phenotype (%)” value [10] was 8%, the “Population Mitotic Cells (%)” value [10] was 62% and the “Population Normal (%)” value [10] was 94%. The “Population Pyknosed Nuclei (%)” value [10] was 16%, the “Population Tubulin-Different-Phenotype (%)” value [10] was 60% and the “Total Cell Count” value [10] was 156. For the same compound, the “Population Apoptotic (%)” value [11] was 60%, the “Population Fragmented Nuclei (%)” value [11] was 17% and the “Population Healthy Nuclei (%)” value [11] was 62%. The “Population Hoechst High Intensity Objects (%)” value [11] was 1%, the “Population Membrane Permeable-Phenotype (%)” value [11] was 1% and the “Population Mitochondria Different-Phenotype (%)” value [11] was 12%. The “Population Mitotic Cells (%)” value [11] was 40%, the “Population Normal (%)” value [11] was 98% and the “Population Pyknosed Nuclei (%)” value [11] was 19%. For the same compound, the “Population Tubulin-Different-Phenotype (%)” value [11] was 61%, the “Total Cell Count” value [11] was 129 and the “Population Fragmented Nuclei (%)” value [12] was 30%. For the same compound, the “Population Healthy Nuclei (%)” value [12] was 48%, the “Population Hoechst High Intensity Objects (%)” value [12] was 7% and the “Population Membrane Permeable-Phenotype (%)” value [12] was 18%. For the same compound, the “Population Mitochondria Different-Phenotype (%)” value [12] was 7%, the “Population Mitotic Cells (%)” value [12] was 39% and the “Population Normal (%)” value [12] was 92%. The “Population Pyknosed Nuclei (%)” value [12] was 20%, the “Population Tubulin-Different-Phenotype (%)” value [12] was 69% and the “Total Cell Count” value [12] was 145.
